Source: article PMC8158801 (ACS Omega, 2021)

What was measured:
[1] = system: Human hepatocellular carcinoma (HepG2) cell line; assay: Cytotoxic activity, MTT cell viability assay, HepG2; type: cell-based; set-up: unit not given beside the values; conditions: n = 3, reference standard
Outline: (§1)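 The defatted alcoholic root extract was tested at 4–500 μg/mL, with cisplatin as the reference standard, in an MTT cell-viability assay. Viability is expressed as % of untreated control. IC50 was derived by linear regression. Each point was run in triplicate and reported as mean ± SD.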

[2] = system: mouse myelogenous leukemia (M-NFS-60) cell line; assay: Cytotoxic activity, MTT cell viability assay, M-NFS-60; type: cell-based; set-up: unit not given beside the values; conditions: n = 3, reference standard
Outline: as §1

N.N.[Cl][Pt][Cl] [cisplatin]
IC50 against HepG2 cell line (unit not given) [1]: 3.25 ± 1.4 | IC50 against M-NFS-60 cell line (unit not given) [2]: 8.37 ± 0.25
